This note sets out measurements from BindingDB's records for doi:10.1016/j.ejmech.2019.111879 (University of Bonn, 2020).

Broadly, the EC50 is the concentration needed to bring the measured effect to its halfway point.

In experiment [1] the target is T1, Adenosine receptor A3 (Rattus norvegicus, UniProt P28647).
T1 sequence (P28647 whole entry): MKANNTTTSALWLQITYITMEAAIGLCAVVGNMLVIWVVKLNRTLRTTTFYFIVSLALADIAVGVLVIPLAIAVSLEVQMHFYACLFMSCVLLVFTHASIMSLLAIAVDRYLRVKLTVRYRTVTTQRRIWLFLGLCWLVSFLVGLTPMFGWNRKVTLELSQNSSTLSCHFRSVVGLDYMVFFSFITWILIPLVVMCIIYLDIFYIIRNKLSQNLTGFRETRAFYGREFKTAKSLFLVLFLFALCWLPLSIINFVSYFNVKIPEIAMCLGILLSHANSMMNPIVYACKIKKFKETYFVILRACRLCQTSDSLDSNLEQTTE
The experiment in a line: Antagonist activity at rat A3AR expressed in CHO cells assessed as reduction in NECA-induced inhibition of forskolin-stimulated cAMP accumulation at 3 uM incubated for 2 hrs by fluorescence based assay. The procedure, abridged:
(§1)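 CHO cells stably expressing rat A3 AR, seeded at 150,000-200,000 cells/well. Cells washed, then held 2 h at 37 °C in HBSS with 20 mM HEPES (pH 7.3) and 2 U/ml adenosine deaminase. Forskolin (10 μM) plus NECA concentration series added at 36.5 °C, with or without test compound. Stopped by hot lysis solution (90 °C, 4 mM Na2EDTA, Triton X-100). Data normalized to forskolin (100%) and buffer (0%). KB calculated, n=3.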
On the technique in general: cAMP levels reflect the balance of adenylyl cyclase and phosphodiesterase activity.

The target in experiment [2] is T1, Adenosine receptor A3. Put plainly: Antagonist activity at rat A3AR expressed in CHO cells assessed as reduction in NECA-induced inhibition of forskolin-stimulated cAMP accumulation incubated for 2 hrs by fluorescence based assay. The procedure, abridged: as §1
The target of experiment [3] is T1, Adenosine receptor A3. Put plainly: Antagonist activity at rat A3AR expressed in CHO cells assessed as reduction in NECA-induced inhibition of forskolin-stimulated cAMP accumulation at 10 uM incubated for 2 hrs by fluorescence based assay. In outline:
as §1

Experiment [4] deals with T2, Adenosine receptor A1 (Rattus norvegicus, UniProt P25099).
T2 sequence (P25099 whole entry): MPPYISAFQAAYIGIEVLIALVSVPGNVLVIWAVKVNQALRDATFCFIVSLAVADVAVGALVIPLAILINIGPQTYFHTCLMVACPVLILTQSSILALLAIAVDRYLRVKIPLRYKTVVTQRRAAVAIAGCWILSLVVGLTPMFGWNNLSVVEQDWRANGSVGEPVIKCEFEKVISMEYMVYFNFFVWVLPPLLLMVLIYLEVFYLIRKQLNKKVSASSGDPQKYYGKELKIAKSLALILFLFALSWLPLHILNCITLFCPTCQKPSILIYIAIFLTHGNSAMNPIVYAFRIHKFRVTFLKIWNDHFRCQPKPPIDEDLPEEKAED
The experiment in a line: Displacement of [3H]DPCPX from rat brain cortical membrane A1AR assessed as GTP shift. (Loss of bound radioactivity is the signal in a displacement assay; it reports binding, not function.)

As for `O=C(Nc1nc(-c2ccccc2)c(-c2nc3ccccc3c(=O)n2-c2ccc(Cl)cc2)s1)c1ccco1`, the EC50 in experiment [1] was 57 nM; in experiment [2], 5.3 nM; in experiment [3] it was 1720 nM.
Regarding `Cc1ccc(C(=O)c2sc(NC(=O)c3ccco3)nc2-c2ccccc2)cc1`, in experiment [4], the GTP shift came out at 1.3.
In the case of `COc1ccc(C(=O)Nc2nc(-c3ccccc3)c(C(=O)c3ccc(C)cc3)s2)cc1`, the GTP shift in experiment [4] turned out to be 1.
`O=C(Nc1nc(-c2ccccc2)c(C(=O)c2ccc(Cl)cc2)s1)c1ccccc1`: in experiment [4], the GTP shift turned out to be 1.
With `O=C(Nc1nc(-c2ccccc2)c(C(=O)c2ccc(F)cc2F)s1)c1ccccc1`, in experiment [4], the GTP shift is 0.9.
